We go through four molecules from ChEMBL document CHEMBL4359875, “Development of novel theranostic agents for in vivo amyloid imaging and protective effects on human neuroblastoma cells” (Eur J Med Chem, 2019).

The term Kd denotes a measure of binding affinity in units of concentration.

Active and inactive are the calls of the source. The calls are words filed in the database; no cut-off is given here.

Data set [1] in a line: Metal chelating activity assessed as compound-Cu2+ complex formation at 20 uM by UV-visible spectroscopy. An outline of the steps: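 UV/Vis titration: compound 20 μM in water with CuSO4 added from 0 to 1000 μM. Spectrum recorded after each addition. Triplicate.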
Data set [2] addresses T1, Amyloid-beta precursor protein (Homo sapiens, UniProt P05067). Description: Binding affinity to amyloid beta 1 to 42 (unknown origin) in PBS buffer at pH 7.4 assessed as increase in red shift in maximum absorption at 0.2 uM by fluorescence based assay. An outline of the steps: (§1)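 Fluorescence titration in PBS pH 7.4: probe 0.2 μM with stepwise addition of synthetic Aβ1-42 aggregates (0 to 10.0 μM). Emission maxima compared with probe alone in PBS.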

The target in data set [3] is T1, Amyloid-beta precursor protein. As to the kind of experiment: Binding affinity to amyloid beta 1 to 42 (unknown origin) in PBS buffer at pH 7.4 assessed as binding constant by fluorescence based assay. An outline of the steps: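 Synthetic Aβ1-42 aggregates in PBS. Kd from a saturation binding assay read by fluorescence. Triplicate, mean ± SD.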
The nature of data set [4]: Photostability of compound. Type of data set: physicochemical.
A short description of data set [5]: Stability in mouse plasma assessed as remaining compound at 50 uM incubated for 30 to 60 mins by HPLC analysis. The format is ADME, cell-free. The following applies: read-out: Stability. In outline:
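Compound in ethanol (50 μM) added to plasma (1:9 by volume), with PBS as the standard. Incubated at 37 °C for 30 or 60 min. Mixture treated twice with acetonitrile and centrifuged. Supernatant analysed by HPLC on C18 with CH3CN/H2O 85:15 at 1 mL/min, 30 °C.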

The test system of another data set is SH-SY5Y. Description: Dark toxicity against human SH-SY5Y cells assessed as reduction in cell viability at 50 uM incubated for 24 hrs by MTT assay. The format is cell-based. In outline: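 SH-SY5Y seeded at 5000 cells/well and incubated overnight. Compound added at a range of concentrations for 24 h, run with or without light exposure. MTT (5 mg/mL) added for 4 h, then absorbance read at 570 nm.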
On the technique in general: Tetrazolium assays rely on reduction of a dye to a coloured formazan, in cell work by metabolically active cells.

Data set [6] addresses T1, Amyloid-beta precursor protein. Description: Inhibition of amyloid beta 1 to 42 (unknown origin)-induced cytotoxicity in human SH-SY5Y cells at 1 to 5 uM incubated for 24 hrs by MTT assay. Type of data set: cell-based. An outline of the steps: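 SH-SY5Y at 5000 cells/well, incubated overnight. Treated for 24 h with 5 μM Aβ1-42 monomer plus compound (1 or 5 μM). MTT (5 mg/mL) added for 4 h, absorbance read at 570 nm.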

Data set [7] shares this target. As to the kind of experiment: Inhibition of amyloid beta 1 to 42 (unknown origin)-induced ROS production in human SH-SY5Y cells at 1 and 5 uM incubated for 24 hrs by DCFH-DA staining based fluorescence assay. The format is cell-based. An outline of the steps: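 SH-SY5Y at 5000 cells/well, incubated overnight. Medium then replaced with Aβ1-42 (2 μM final) alone or with compound (1 and 5 μM) for 24 h at 37 °C, 5% CO2. DCFH-DA 10 μM added for 30 min at 37 °C, cells washed twice. Fluorescence read at ex/em 488/525 nm. Mean ± SD, Student's t test.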

Data set [8] has the same target. Description: Binding affinity to amyloid beta 1 to 42 (unknown origin) in PBS buffer at pH 7.4 assessed as increase in blue shift in maximum absorption at 0.2 uM by fluorescence based assay. In outline: as §1
In data set [9] the target is Amyloid-beta precursor protein (Mus musculus) (UniProt P12023). As to the kind of experiment: Binding affinity to amyloid beta 1 to 42 in double transgenic C57BL/6 APPswe/PSEN1 mouse assessed as plaque formation in cortex region at 1 uM incubated for 5 mins by fluorescence microscopy. In outline:
(§2)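 Frozen brain sections from male APP/PS1 double transgenic mice and age-matched male C57BL/6 wild-type mice, both 10 months old. Sections were washed in PBS to remove OCT, then stained with 1 μM probe or ThT in 10% ethanol for 5 min at room temperature. They were washed twice with ethanol and PBS (0.1 M, pH 7.4) for 10 min. Cortex and hippocampus were imaged by fluorescence microscopy with GFP and Cy5 filter sets.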

For data set [10] the target is unchanged. As to the kind of experiment: Binding affinity to amyloid beta 1 to 42 in C57BL/6 mouse brain cortex assessed as plague formation at 1 uM incubated for 5 mins by fluorescence microscopy. In outline:
as §2

For data set [11], the system named is Mus musculus. As to the kind of experiment: In vivo binding affinity to amyloid beta 1 to 42 in APP/PS1 double transgenic C57BL/6 mouse brain assessed as amyloid-beta plaque-compound complex formation at 4 mg/kg, iv measured for 5 to 60 mins by NIR imaging analysis. Type of data set: functional, organism-based. In outline: (§3)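 Male APP/PS1 double-transgenic and age-matched wild-type C57BL/6 mice, 12 months old, shaved. Compound 4 mg/kg in 50 μl of 20% DMSO/80% propylene glycol given via tail vein. Mice kept under 2.5% isoflurane in oxygen. Head NIR fluorescence imaged before and at time points from 5 to 60 min after dosing.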

The subject of data set [12] is Mus musculus. As to the kind of experiment: In vivo binding affinity to amyloid beta 1 to 42 in C57BL/6 mouse brain assessed as amyloid-beta plaque-compound complex formation at 4 mg/kg, iv measured for 5 to 60 mins by NIR imaging analysis. Type of data set: functional, organism-based. In outline:
as §3

In data set [13] the target is T1, Amyloid-beta precursor protein. As to the kind of experiment: Inhibition of amyloid beta 1 to 42 aggregation in human SH-SY5Y cells incubated for 48 hrs by fluorescence microscopy. The format is cell-based. In outline: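 SH-SY5Y seeded at 2000 cells/well with Aβ1-42 monomer (0.25 μM) alone or plus compound (0.05 or 0.5 μM), 48 h at 37 °C, 5% CO2. Controls got compound after the 2 days. Read as average pixel intensity of four random fields by fluorescence microscopy. Three independent experiments.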

In data set [14] the target is Amyloid-beta precursor protein (Mus musculus) (UniProt P12023). Description: Binding affinity to amyloid beta 1 to 42 in double transgenic C57BL/6 APPswe/PSEN1 mouse assessed as plaque formation in hippocampus region at 1 uM incubated for 5 mins by fluorescence microscopy. An outline of the steps:
as §2

Data set [15] shares this target. Description: Binding affinity to amyloid beta 1 to 42 in C57BL/6 mouse brain hippocampus assessed as plague formation at 1 uM incubated for 5 mins by fluorescence microscopy. In outline:
as §2

T1 sequence (P05067 whole entry): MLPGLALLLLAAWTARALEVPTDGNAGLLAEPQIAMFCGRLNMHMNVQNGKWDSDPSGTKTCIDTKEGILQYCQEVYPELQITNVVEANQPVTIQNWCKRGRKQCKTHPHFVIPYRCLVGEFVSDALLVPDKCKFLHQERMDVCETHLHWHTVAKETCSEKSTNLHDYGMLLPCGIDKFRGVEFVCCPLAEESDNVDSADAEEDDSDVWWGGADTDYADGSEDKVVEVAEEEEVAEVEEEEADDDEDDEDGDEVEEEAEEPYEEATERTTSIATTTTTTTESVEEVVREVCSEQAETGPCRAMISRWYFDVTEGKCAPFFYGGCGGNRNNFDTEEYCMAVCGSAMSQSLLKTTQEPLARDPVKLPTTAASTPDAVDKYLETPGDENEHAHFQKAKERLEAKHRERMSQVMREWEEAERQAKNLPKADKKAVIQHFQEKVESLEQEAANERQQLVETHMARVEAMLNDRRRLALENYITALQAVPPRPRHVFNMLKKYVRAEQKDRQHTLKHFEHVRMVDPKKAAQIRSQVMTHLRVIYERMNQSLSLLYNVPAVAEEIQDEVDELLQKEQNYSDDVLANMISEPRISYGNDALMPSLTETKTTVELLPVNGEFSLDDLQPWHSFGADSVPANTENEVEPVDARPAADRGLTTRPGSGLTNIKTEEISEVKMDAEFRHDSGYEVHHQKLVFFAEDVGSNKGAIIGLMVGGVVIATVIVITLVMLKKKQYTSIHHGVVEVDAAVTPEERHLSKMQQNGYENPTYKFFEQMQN
Chain of Amyloid-beta precursor protein (Mus musculus) (P12023 whole entry): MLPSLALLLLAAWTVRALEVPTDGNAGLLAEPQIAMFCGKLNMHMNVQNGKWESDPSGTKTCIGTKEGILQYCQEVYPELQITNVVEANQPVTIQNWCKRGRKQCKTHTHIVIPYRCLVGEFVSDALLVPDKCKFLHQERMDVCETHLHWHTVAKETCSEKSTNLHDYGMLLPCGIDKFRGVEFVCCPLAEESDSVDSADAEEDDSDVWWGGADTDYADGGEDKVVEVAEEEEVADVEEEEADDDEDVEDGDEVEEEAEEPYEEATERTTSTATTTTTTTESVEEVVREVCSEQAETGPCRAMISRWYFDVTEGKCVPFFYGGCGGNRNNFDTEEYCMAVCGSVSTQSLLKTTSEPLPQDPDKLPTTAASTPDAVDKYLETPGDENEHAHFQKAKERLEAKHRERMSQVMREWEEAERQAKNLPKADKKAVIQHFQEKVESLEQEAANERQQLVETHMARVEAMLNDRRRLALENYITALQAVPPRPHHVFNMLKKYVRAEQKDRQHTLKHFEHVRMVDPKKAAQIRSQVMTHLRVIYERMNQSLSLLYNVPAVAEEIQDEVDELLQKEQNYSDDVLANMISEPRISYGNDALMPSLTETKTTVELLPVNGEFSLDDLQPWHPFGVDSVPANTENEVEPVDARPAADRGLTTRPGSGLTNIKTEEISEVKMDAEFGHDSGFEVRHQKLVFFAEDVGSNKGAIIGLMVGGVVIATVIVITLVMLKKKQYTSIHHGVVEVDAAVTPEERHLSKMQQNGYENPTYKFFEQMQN

In the case of `CN1c2ccccc2Sc2cc(/C=C3/SC(=S)N(CC(=O)N(CC(=O)O)CC(=O)O)C3=O)ccc21`, the outcome in data set [1], in [6] and in data set [7] was Active. The fold change (FC) in data set [2] was found to be 2.4. In data set [3], the Kd was 76.5 nM. The Stability entry in data set [4] was “Stable”. In data set [5], the remaining at 50 µM is above 96%. In addition, the Activity entry in the data set on SH-SY5Y is “Non-Toxic”.

For the molecule `CN1c2ccccc2Sc2cc(/C=C3/SC(=S)N(CC(=O)OCC4COC(C)(C)O4)C3=O)ccc21` (stereo not drawn), in [8], the fold change (FC) was found to be 22. In addition, the equilibrium dissociation constant (Kd) in data set [3] came to 24.5 nM. In addition, in data set [4], the Stability entry was “Stable”. In addition, the remaining at 50 µM in [5] was above 96%. Besides, the Activity entry with SH-SY5Y is recorded as “Non-Toxic”. Besides, the result (in data set [9]; in the data set with Mus musculus [11]; in data set [14]) was Active. In addition, the outcome (in [10]; in the data set with Mus musculus [12]; in [15]) was inactive. Further, in data set [13], the inhibition entry is “Dose-dependent effect”.

`CCOC(=O)CN(CC(=O)OCC)C(=O)CN1C(=O)/C(=C\c2ccc3c(c2)Sc2ccccc2N3C)SC1=S`: the fold change (FC) in data set [8] was found to be 38.3. Also, the Kd in data set [3] stood at 46.3 nM. Also, the Stability result in data set [4] was “Stable”. Also, the remaining at 50 µM in [5] was above 96%. Moreover, in the data set with SH-SY5Y, the Activity entry is listed as “Non-Toxic”.

For the molecule `CN1c2ccccc2Sc2cc(/C=C3/SC(=S)N(CC(=O)OCC(O)CO)C3=O)ccc21` (stereo not drawn), the outcome in data set [1], in data set [6] and in data set [7] was Active. For the same molecule, the fold change (FC) in data set [8] was determined as 9.5. The dissociation constant (Kd) in data set [3] amounted to 34.9 nM. In [4], the Stability result is on record as “Stable”. In data set [5], the remaining at 50 µM is above 96%. Moreover, the Activity entry with SH-SY5Y is reported as “Non-Toxic”.
